Measured values taken from ChEMBL document CHEMBL4184105, “Synthesis and biological evaluation of novel mono- and bivalent ASGP-R-targeted drug-conjugates” (Bioorg Med Chem Lett, 2018).
The source made the active and inactive calls. No cut-off for these calls is given here.

Tests used:
HepG2 [1] = test: Induction of morphological changes in human HepG2 cells assessed as mitosis with more than 2 poles at 1 umol after 24 hrs by DAPI staining-based immunofluorescence assay; format: functional, cell-based
Procedure, shortened: (§1)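 HepG2 cells were fixed, permeabilized and immunostained with an anti-α-tubulin antibody, with nuclei counterstained by DAPI. Nuclear and cytoskeletal (microtubule, mitotic spindle) morphology was then examined by immunofluorescence microscopy alongside untreated cells.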

[2] = Stability of compound at pH 5 after 24 hrs by HPLC-MS analysis; format: physicochemical; settings: buffer, pH 5, 24 h
[3] = Stability of compound at pH 7.4 after 24 hrs by HPLC-MS analysis; format: physicochemical; settings: buffer, pH 7.4, 24 h
HepG2 [4] = test: Induction of morphological changes in human HepG2 cells assessed as altered microtubule structure at 1 umol after 24 hrs by DAPI staining-based immunofluorescence assay; format: functional, cell-based; procedure, shortened: as §1
HepG2 [5] = test: Induction of morphological changes in human HepG2 cells assessed as abnormal nuclei at 1 umol after 24 hrs by DAPI staining-based immunofluorescence assay; format: functional, cell-based; procedure, shortened: as §1
HepG2 [6] = test: Cytotoxicity against human HepG2 cells by MTS assay; format: functional
[7] = Binding affinity to rabbit asialoglycoprotein receptor by SPR assay; set-up: species or system Oryctolagus cuniculus

Row | Compound | Activity (HepG2 [1]) | Stability [2] | Stability [3] | Activity (HepG2 [4]) | Activity (HepG2 [5]) | CC50 (HepG2 [6]) [nM] | Kd [7] [nM]
1 | CC(=O)N[C@H]1[C@H](OCCn2cc(CCCC(=O)O[C@@H](C(=O)O[C@H]3C[C@@]4(O)[C@@H](OC(=O)c5ccccc5)[C@@H]5[C@]6(OC(C)=O)CO[C@@H]6C[C@H](O)[C@@]5(C)C(=O)[C@H](OC(C)=O)C(=C3C)C4(C)C)[C@@H](NC(=O)c3ccccc3)c3ccccc3)nn2)O[C@H](CO)[C@H](O)[C@@H]1O | Active | Stable | Stable | Active | Active | 820 | 249
2 | CC(=O)N[C@H]1[C@H](OCCn2cc(CCCC(=O)O[C@H]3C[C@H]4OC[C@@]4(OC(C)=O)[C@H]4[C@H](OC(=O)c5ccccc5)[C@]5(O)C[C@H](OC(=O)[C@H](OC(=O)CCCc6cn(CCO[C@@H]7O[C@H](CO)[C@H](O)[C@H](O)[C@H]7NC(C)=O)nn6)[C@@H](NC(=O)c6ccccc6)c6ccccc6)C(C)=C([C@@H](OC(C)=O)C(=O)[C@]34C)C5(C)C)nn2)O[C@H](CO)[C@H](O)[C@@H]1O | Active | Stable | Stable | Active | Active | – | –
3 | CC(=O)O[C@H]1C(=O)[C@@]2(C)[C@H]([C@H](OC(=O)c3ccccc3)[C@]3(O)C[C@H](OC(=O)[C@H](O)[C@@H](NC(=O)c4ccccc4)c4ccccc4)C(C)=C1C3(C)C)[C@]1(OC(C)=O)CO[C@@H]1C[C@@H]2O [PACLITAXEL] | Active | Stable | Stable | Active | Active | 120 to 210 | –
4 | CC(=O)N[C@H]1[C@H](OCCCCCCNC(=O)CCOCC(COCCC(=O)NCCCCCCO[C@@H]2O[C@H](CO)[C@H](O)[C@H](O)[C@H]2NC(C)=O)(COCCC(=O)NCCCCCCO[C@@H]2O[C@H](CO)[C@H](O)[C@H](O)[C@H]2NC(C)=O)NC(=O)CCCCCCCCCCn2cc(CCCC(=O)O[C@@H](C(=O)O[C@H]3C[C@@]4(O)[C@@H](OC(=O)c5ccccc5)[C@@H]5[C@]6(OC(C)=O)CO[C@@H]6C[C@H](O)[C@@]5(C)C(=O)[C@H](OC(C)=O)C(=C3C)C4(C)C)[C@@H](NC(=O)c3ccccc3)c3ccccc3)nn2)O[C@H](CO)[C@H](O)[C@@H]1O | – | Stable | Stable | – | – | 110 | 1.36
5 | C=CCO[C@@H]1O[C@H](Cn2cc(CCCC(=O)O[C@H]3C[C@H]4OC[C@@]4(OC(C)=O)[C@H]4[C@H](OC(=O)c5ccccc5)[C@]5(O)C[C@H](OC(=O)[C@H](OC(=O)CCCc6cn(C[C@H]7O[C@@H](OCC=C)[C@H](NC(C)=O)[C@@H](O)[C@H]7O)nn6)[C@@H](NC(=O)c6ccccc6)c6ccccc6)C(C)=C([C@@H](OC(C)=O)C(=O)[C@]34C)C5(C)C)nn2)[C@H](O)[C@H](O)[C@H]1NC(C)=O | – | Stable | Stable | – | – | – | 0.327
6 | CC(=O)N[C@H]1[C@H](OCCCCCCNC(=O)CCOCC(COCCC(=O)NCCCCCCO[C@@H]2O[C@H](CO)[C@H](O)[C@H](O)[C@H]2NC(C)=O)(COCCC(=O)NCCCCCCO[C@@H]2O[C@H](CO)[C@H](O)[C@H](O)[C@H]2NC(C)=O)NC(=O)CCCCCCCCCCN=[N+]=[N-])O[C@H](CO)[C@H](O)[C@@H]1O | – | – | – | – | – | – | 2.16
7 | C=CCO[C@@H]1O[C@H](Cn2cc(CCCC(=O)O[C@@H](C(=O)O[C@H]3C[C@@]4(O)[C@@H](OC(=O)c5ccccc5)[C@@H]5[C@]6(OC(C)=O)CO[C@@H]6C[C@H](O)[C@@]5(C)C(=O)[C@H](OC(C)=O)C(=C3C)C4(C)C)[C@@H](NC(=O)c3ccccc3)c3ccccc3)nn2)[C@H](O)[C@H](O)[C@H]1NC(C)=O | Active | Stable | Stable | Active | Active | 3250 | 0.161
8 | CC(=O)N[C@@H]1[C@@H](O)[C@@H](O)[C@@H](CO)O[C@H]1n1cc(CCCC(=O)O[C@@H](C(=O)O[C@H]2C[C@@]3(O)[C@@H](OC(=O)c4ccccc4)[C@@H]4[C@]5(OC(C)=O)CO[C@@H]5C[C@H](O)[C@@]4(C)C(=O)[C@H](OC(C)=O)C(=C2C)C3(C)C)[C@@H](NC(=O)c2ccccc2)c2ccccc2)nn1 | – | Stable | Stable | – | – | 92 | 2.21
9 | CC(=O)N[C@@H]1[C@@H](O)[C@@H](O)[C@@H](CO)O[C@H]1n1cc(CCCC(=O)O[C@H]2C[C@H]3OC[C@@]3(OC(C)=O)[C@H]3[C@H](OC(=O)c4ccccc4)[C@]4(O)C[C@H](OC(=O)[C@H](OC(=O)CCCc5cn([C@@H]6O[C@H](CO)[C@H](O)[C@H](O)[C@H]6NC(C)=O)nn5)[C@@H](NC(=O)c5ccccc5)c5ccccc5)C(C)=C([C@@H](OC(C)=O)C(=O)[C@]23C)C4(C)C)nn1 | Active | Stable | Stable | Active | Active | 22900 | 1.39
